Results from ChEMBL document CHEMBL1148234, “Tricyclic pyridones as functionally selective human GABAA alpha 2/3 receptor-ion channel ligands” (Bioorg Med Chem Lett, 2004).

What was measured:
[1] = biological target: T1, GABA-A receptor; alpha-3/beta-3/gamma-2 (Homo sapiens, UniProt P18507+P28472+P34903); assay: Binding affinity at human recombinant gamma-aminobutyric-acid A receptor alpha-3-beta-3-gamma-2 expressed in L(tk) cells by [3H]Ro-151788 displacement.; type: cell-based
T1 sequence (P18507 whole entry): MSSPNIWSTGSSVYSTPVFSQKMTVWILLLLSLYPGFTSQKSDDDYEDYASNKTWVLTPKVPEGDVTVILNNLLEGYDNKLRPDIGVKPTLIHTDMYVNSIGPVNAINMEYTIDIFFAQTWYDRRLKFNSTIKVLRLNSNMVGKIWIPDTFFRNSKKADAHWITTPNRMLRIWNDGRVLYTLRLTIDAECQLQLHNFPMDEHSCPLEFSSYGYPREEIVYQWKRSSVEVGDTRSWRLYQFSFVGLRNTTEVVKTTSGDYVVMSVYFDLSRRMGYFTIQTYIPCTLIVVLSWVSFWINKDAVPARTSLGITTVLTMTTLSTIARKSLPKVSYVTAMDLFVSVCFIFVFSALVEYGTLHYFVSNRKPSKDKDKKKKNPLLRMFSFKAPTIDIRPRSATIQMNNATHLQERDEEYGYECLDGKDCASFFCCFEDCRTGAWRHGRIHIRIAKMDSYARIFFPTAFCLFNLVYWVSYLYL
T1 sequence (P28472 whole entry): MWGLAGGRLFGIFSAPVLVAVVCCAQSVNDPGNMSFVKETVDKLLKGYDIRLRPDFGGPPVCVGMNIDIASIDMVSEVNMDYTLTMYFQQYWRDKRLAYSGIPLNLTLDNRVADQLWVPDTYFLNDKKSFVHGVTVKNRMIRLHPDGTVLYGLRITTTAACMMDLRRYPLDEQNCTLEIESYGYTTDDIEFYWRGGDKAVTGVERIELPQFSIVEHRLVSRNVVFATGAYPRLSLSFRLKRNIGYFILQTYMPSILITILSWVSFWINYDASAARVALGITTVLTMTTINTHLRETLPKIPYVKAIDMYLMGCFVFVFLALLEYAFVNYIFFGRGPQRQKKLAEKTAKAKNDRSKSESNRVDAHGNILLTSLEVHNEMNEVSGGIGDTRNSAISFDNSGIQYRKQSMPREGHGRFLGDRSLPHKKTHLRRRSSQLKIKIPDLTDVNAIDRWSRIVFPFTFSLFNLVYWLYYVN
T1 sequence (P34903 whole entry): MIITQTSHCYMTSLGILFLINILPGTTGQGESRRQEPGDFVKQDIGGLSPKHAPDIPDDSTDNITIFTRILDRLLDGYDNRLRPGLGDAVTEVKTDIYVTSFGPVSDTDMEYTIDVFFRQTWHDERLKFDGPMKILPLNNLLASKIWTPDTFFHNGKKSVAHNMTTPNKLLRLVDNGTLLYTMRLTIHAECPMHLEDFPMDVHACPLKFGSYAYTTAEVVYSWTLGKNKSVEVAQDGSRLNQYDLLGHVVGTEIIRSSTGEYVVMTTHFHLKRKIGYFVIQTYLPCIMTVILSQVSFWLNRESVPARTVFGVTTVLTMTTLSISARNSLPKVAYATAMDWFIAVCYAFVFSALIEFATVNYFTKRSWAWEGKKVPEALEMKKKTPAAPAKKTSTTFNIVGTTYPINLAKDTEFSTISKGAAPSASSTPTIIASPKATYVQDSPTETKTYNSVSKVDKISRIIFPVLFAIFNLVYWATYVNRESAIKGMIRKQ
Summary of the method: (§1)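 Human recombinant GABAA receptors (α1 or α3 with β3γ2) stably expressed in L(tk⁻) cells; affinity measured as displacement of [³H]Ro15-1788. Values are mean±SD of 2–10 separate determinations.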

[2] = biological target: T2, GABA-A receptor; alpha-1/beta-3/gamma-2 (Homo sapiens, UniProt P14867+P18507+P28472); assay: Binding affinity at human recombinant gamma-aminobutyric-acid A receptor alpha-1-beta-3-gamma-2 expressed in L(tk) cells by [3H]Ro-151788 displacement.; type: cell-based; summary of the method: as §1
T2 sequence (P14867 whole entry): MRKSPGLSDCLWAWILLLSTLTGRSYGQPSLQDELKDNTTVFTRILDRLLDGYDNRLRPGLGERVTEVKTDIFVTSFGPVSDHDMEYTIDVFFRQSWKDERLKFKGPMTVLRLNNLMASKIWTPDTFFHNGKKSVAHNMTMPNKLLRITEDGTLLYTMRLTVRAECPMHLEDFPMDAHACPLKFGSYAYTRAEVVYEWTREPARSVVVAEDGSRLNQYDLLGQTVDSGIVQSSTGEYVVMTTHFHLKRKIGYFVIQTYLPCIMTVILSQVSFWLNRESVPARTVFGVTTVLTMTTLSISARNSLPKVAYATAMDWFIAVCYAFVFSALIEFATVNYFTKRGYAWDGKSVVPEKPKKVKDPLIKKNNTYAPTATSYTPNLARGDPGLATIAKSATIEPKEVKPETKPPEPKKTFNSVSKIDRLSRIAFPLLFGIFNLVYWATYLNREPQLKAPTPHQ
T2 sequence (P18507 whole entry): T1 sequence (P18507 whole entry)
T2 sequence (P28472 whole entry): T1 sequence (P28472 whole entry)

[3] = biological target: T3, Gamma-aminobutyric acid receptor subunit alpha-3 (Homo sapiens) (UniProt P34903); assay: Efficacy at Gamma-aminobutyric acid A receptor, alpha 3-ion channel relative to chlorodiazepoxide.
T3 sequence (whole entry): T1 sequence (P34903 whole entry)
Summary of the method: (§2)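 Human recombinant GABAA receptors, α1 or α3 with β3γ2, stably expressed in L(tk⁻) cells. Chloride ion flux modulated by test compound at approximately 1000×Ki, in the presence of GABA at an EC20-equivalent concentration. Efficacy expressed relative to full agonist chlordiazepoxide (=1.0), from at least seven independent experiments; some compounds measured instead by whole-cell patch-clamp current at GABA EC20.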

[4] = biological target: T4, Gamma-aminobutyric acid receptor subunit alpha-1 (Homo sapiens) (UniProt P14867); assay: Efficacy at gamma-aminobutyric acid A receptor, alpha 1-ion channel relative to chlorodiazepoxide.; summary of the method: as §2
T4 sequence (whole entry): T2 sequence (P14867 whole entry)

[5] = biological target: T2, GABA-A receptor; alpha-1/beta-3/gamma-2; assay: Displacement of [3H]Ro-151788 from human GABA-A receptor alpha-1-beta-3-gamma-2 subunits expressed in L(tk) cells; type: cell-based; summary of the method: as §1
[6] = biological target: T5, Gamma-aminobutyric acid receptor subunit alpha-2 (Homo sapiens, UniProt P47869); assay: Displacement of [3H]Ro-151788 from human GABA-A receptor alpha2 subunit expressed in L(tk) cells; type: cell-based
T5 sequence (P47869 whole entry): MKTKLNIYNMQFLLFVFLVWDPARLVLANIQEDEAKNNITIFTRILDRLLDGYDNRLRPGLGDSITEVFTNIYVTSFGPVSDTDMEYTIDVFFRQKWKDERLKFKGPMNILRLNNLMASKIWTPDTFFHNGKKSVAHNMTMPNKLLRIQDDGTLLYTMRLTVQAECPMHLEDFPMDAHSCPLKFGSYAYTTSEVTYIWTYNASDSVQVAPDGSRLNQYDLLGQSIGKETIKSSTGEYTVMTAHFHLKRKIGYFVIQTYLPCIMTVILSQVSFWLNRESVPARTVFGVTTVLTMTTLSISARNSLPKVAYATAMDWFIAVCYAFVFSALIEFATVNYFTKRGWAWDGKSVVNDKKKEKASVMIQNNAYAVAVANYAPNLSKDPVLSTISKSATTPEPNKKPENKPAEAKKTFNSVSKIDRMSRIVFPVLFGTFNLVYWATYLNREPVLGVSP

[7] = Oral bioavailability in dog; type: ADME, organism-based, Canis lupus familiaris; conditions: in vivo
[8] = biological target: T6, Gamma-aminobutyric acid receptor subunit alpha-5 (Homo sapiens, UniProt P31644); assay: Displacement of [3H]-Ro-15-1788 from human GABA-A receptor alpha5 subunit expressed in L(tk) cells; type: cell-based
T6 sequence (P31644 whole entry): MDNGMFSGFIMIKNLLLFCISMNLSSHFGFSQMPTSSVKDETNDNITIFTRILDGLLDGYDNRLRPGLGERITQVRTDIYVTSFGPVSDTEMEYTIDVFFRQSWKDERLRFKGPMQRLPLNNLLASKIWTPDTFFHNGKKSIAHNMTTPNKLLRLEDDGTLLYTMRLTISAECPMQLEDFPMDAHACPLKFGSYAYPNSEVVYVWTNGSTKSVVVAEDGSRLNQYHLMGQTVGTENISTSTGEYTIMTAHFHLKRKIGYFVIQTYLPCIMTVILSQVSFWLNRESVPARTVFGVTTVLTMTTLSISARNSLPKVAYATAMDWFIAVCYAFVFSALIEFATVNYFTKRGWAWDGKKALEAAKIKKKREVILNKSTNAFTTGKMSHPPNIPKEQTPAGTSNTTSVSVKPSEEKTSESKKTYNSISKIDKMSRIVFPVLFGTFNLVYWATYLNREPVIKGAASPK

[9] = biological target: Gamma-aminobutyric acid receptor subunit alpha-6 (Homo sapiens, UniProt Q16445); assay: Displacement of [3H]Ro-151788 from human GABA-A receptor alpha6 subunit expressed in L(tk) cells; type: cell-based
Gamma-aminobutyric acid receptor subunit alpha-6, sequence (Q16445 whole entry): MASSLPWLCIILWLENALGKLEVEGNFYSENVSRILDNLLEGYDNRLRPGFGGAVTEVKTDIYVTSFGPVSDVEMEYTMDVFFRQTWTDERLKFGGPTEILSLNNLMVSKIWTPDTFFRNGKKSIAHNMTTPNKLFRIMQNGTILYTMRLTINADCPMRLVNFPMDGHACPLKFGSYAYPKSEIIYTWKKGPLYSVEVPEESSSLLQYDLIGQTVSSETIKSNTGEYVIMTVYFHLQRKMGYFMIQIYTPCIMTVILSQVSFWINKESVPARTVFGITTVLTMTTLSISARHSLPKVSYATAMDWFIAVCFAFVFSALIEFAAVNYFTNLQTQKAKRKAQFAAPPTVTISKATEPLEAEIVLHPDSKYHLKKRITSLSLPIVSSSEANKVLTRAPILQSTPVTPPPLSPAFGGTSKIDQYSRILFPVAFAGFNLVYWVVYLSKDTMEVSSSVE

[10] = Oral bioavailability in rat; type: ADME, organism-based; conditions: in vivo
[11] = biological target: Gamma-aminobutyric acid receptor subunit alpha-4 (Homo sapiens, UniProt P48169); assay: Displacement of [3H]Ro-151788 from human GABA-A receptor alpha4 subunit expressed in L(tk) cells; type: cell-based
Gamma-aminobutyric acid receptor subunit alpha-4, sequence (P48169 whole entry): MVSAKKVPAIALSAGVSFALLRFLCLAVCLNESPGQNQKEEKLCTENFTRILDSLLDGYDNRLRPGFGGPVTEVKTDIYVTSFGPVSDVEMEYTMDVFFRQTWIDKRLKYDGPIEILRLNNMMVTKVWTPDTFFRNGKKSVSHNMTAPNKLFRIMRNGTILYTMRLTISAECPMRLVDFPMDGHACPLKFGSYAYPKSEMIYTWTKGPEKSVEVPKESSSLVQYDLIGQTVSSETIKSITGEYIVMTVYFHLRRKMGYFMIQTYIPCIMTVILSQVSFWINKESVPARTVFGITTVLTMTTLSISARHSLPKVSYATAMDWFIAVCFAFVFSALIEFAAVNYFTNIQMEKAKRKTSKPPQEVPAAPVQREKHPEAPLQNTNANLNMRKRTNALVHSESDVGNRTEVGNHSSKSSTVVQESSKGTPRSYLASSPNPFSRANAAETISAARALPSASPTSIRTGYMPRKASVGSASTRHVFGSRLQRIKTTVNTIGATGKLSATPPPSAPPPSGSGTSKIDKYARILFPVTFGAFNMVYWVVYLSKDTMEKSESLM

Row | Compound | Ki [1] [nM] | Ki [2] [nM] | Efficacy [3] | Efficacy [4] | Ki [5] [nM] | Ki [6] [nM] | bioavailability [7] [%] | Ki [8] [nM] | Ki [9] [nM] | bioavailability [10] [%] | Ki [11] [nM]
1 | Cc1csc(-c2cc(-c3ccoc3)c3n(c2=O)CCCc2ccncc2-3)n1 | 4.4 | 3.9 | 0.05 | 0.04 | – | – | – | – | – | – | –
2 | Cc1csc(-c2cc(-c3cccnn3)c3n(c2=O)CCCc2ccncc2-3)n1 | 17.3 | 26.1 | -0.44 | -0.33 | – | – | – | – | – | – | –
3 | Cc1csc(-c2cc(-c3ccn(C)n3)c3n(c2=O)CCCc2ccncc2-3)n1 | 20 | 10 | 0.47 | 0.29 | – | – | – | – | – | – | –
4 | Cc1csc(-c2cc(-c3ccc4ccccc4c3)c3n(c2=O)CCCc2ccncc2-3)n1 | > 33 | > 33 | – | – | – | – | – | – | – | – | –
5 | Cc1csc(-c2cc(-c3nccn3C)c3n(c2=O)CCCc2ccncc2-3)n1 | 16.8 | – | -0.01 | -0.33 | 14.3 | – | – | – | – | – | –
6 | Cc1csc(-c2cc(-c3ccncn3)c3n(c2=O)CCCc2ccncc2-3)n1 | 8.5 | 12.2 | 0.32 | 0.03 | – | – | – | – | – | – | –
7 | Cc1csc(-c2cc(-c3ccc(C(C)(C)C)cc3)c3n(c2=O)CCCc2ccncc2-3)n1 | > 33 | > 33 | – | – | – | – | – | – | – | – | –
8 | Cc1csc(-c2cc(-c3ccnnc3)c3n(c2=O)CCCc2ccncc2-3)n1 | 5 | 8.3 | 0.2 | -0.41 | – | – | – | – | – | – | –
9 | Cc1csc(-c2cc(-c3cncnc3)c3n(c2=O)CCCc2ccncc2-3)n1 | 9 | 21.1 | 0.16 | -0.03 | – | – | – | – | – | – | –

These reach a lower Ki [1]. Values come first.

Row | Ki [1] [nM] | Ki [2] [nM] | Efficacy [3] | Efficacy [4] | Ki [5] [nM] | Ki [6] [nM] | bioavailability [7] [%] | Ki [8] [nM] | Ki [9] [nM] | bioavailability [10] [%] | Ki [11] [nM] | Compound
10 | 4.2 | 7.8 | 0.41 | -0.21 | – | – | – | – | – | – | – | Cc1csc(-c2cc(-c3ccc[nH]3)c3n(c2=O)CCCc2ccncc2-3)n1
11 | 2.4 | 5.3 | -0.02 | -0.16 | – | – | – | – | – | – | – | Cc1csc(-c2cc(-c3cccnc3)c3n(c2=O)CCCc2ccncc2-3)n1
12 | 3 | 4 | 0.46 | 0 | – | – | – | – | – | – | – | Cc1csc(-c2cc(-c3cccn3C)c3n(c2=O)CCCc2ccncc2-3)n1
13 | 3 | 5 | 0.48 | 0.56 | – | – | – | – | – | – | – | Cc1csc(-c2cc(-c3ccccc3F)c3n(c2=O)CCCc2ccncc2-3)n1
14 | 0.4 | – | 0.26 | 0.17 | 0.2 | – | – | – | – | – | – | Cc1csc(-c2cc(-c3ccc(Cl)cc3)c3n(c2=O)CCCc2ccncc2-3)n1
15 | 1.2 | 1.5 | 0.36 | 0.08 | – | – | – | – | – | – | – | Cc1csc(-c2cc(-c3ccccc3C)c3n(c2=O)CCCc2ccncc2-3)n1
16 | 3.1 | 4.6 | 0.41 | -0.11 | – | – | – | – | – | – | – | Cc1csc(-c2cc(-c3c(C)noc3C)c3n(c2=O)CCCc2ccncc2-3)n1
17 | 3.1 | 5.4 | 0.39 | -0.04 | – | – | – | – | – | – | – | Cc1csc(-c2cc(-c3ccc(C#N)cc3)c3n(c2=O)CCCc2ccncc2-3)n1
18 | 0.4 | 0.7 | 0.32 | 0.1 | – | 0.3 | – | – | – | – | – | Cc1csc(-c2cc(-c3ccccc3)c3n(c2=O)CCCc2ccncc2-3)n1
19 | 0.5 | 1.3 | 0.45 | 0 | – | – | 20 | > 33.3 | 65.9 | 28 | 27.9 | Cc1csc(-c2cc(-c3ccncc3)c3n(c2=O)CCCc2ccncc2-3)n1
